High-throughput results (PubChem BioAssay)
MC4R antagonist = antagonists of human melanocortin 4 receptor (MC4R); 0.48% of 360,000 active; P32245; MC4R-expressing cells, MTII-stimulated cAMP, LANCE TR-FRET; AID 540295; inhibition, % at 6.5 µM;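 active means inhibition above its plate's cutoff, the mean of tested wells on that plate plus 3 SD, cut at about 29% in these data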
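system = U2OS cells with stable human MC4R expression | also added = Melanotan II challenge after compound preincubation | dosing = one concentration, 6.5 µM nominal | incubation = compound 30 min, challenge 1 h, detection 1 h | measured by = TR-FRET with Eu-cAMP and labeled anti-cAMP, 671 nm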
ABHD5-PLIN5 inh = ABHD5-PLIN5 protein interaction inhibition; Split G. princeps luciferase complementation, luminescence, 4 h; inhibition, % at 4 µM; 0.78% of 360,000 active;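 active means inhibition above the mean inhibition across every tested compound plus 3 SD, cut at about 22% in these data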
PfGluPho inh = PfG6PD (Plasmodium falciparum) enzyme inhibition; AID 504690; PfGluPho enzyme, NADPH resazurin-diaphorase fluorescence; 0.78% of 350,000 active; inhibition, % at 20 µM;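 active means inhibition reaching at least a set limit at 20 µM in the primary screen, cut at about 59% in these data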
B2AR ag = activates human beta-2 adrenergic receptor causing internalization | 0.43% of 340,000 active | Am2.2-beta2AR cells, FAP receptor internalization, flow cytometry | P07550 | AID 504454 | response, % (no concentration beside the values);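 active means response above a set limit, near 3 SD of response in nonfluorescent compounds, cut at about 42% in these data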
Target sequence (P07550 whole entry, looked up): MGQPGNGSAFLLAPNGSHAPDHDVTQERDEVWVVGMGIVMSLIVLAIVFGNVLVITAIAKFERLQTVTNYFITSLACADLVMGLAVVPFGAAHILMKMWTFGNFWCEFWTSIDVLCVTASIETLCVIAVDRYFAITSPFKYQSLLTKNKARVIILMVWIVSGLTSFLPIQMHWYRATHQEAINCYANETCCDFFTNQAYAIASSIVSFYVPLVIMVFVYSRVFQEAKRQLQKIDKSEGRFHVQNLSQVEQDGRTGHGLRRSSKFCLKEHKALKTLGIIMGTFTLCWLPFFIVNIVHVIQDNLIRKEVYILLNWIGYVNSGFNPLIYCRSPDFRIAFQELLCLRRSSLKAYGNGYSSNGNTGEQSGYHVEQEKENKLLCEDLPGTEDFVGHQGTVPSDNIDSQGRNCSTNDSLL
MC4R barr agon = activates human MC4R beta-arrestin recruitment; P32245; U2OS MC4R beta-arrestin complementation, luminescence; percent of melanotan II response, DMSO zero; activation, % at 8.9 µM; 0.98% of 360,000 active;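 active means activation above a per-plate cutoff, the mean activation of sample wells on that plate plus 3 SD, cut at about 8% in these data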
PfG6PD confirm = confirmation of Plasmodium falciparum G6PD inhibitors | shares compounds with PfGluPho inh | recombinant PfGluPho, NADPH-diaphorase-resazurin fluorescence | inhibition, % at 20 µM | 34% of 2,400 active;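 active means inhibition of at least 50% at 20 µM in any single replicate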
Diaphorase 10uM = counter-screen for P. falciparum G6PD inhibitors: diaphorase inhibitors, oxidizers; 39% of 820 active; inhibition, % at 20 µM; diaphorase-coupled resazurin reduction, fluorescence, NADPH 10 uM; shares compounds with PfGluPho inh;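 active means average inhibition reaching 50% or more with the compound at 20 µM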;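 further: resorufin red fluorescence formed as diaphorase reduces resazurin using NADPH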
Diaph ctr 30uM = counter-screen for P. falciparum G6PD inhibitors: diaphorase inhibitors, oxidizers; AID 504863; 29% of 820 active; Diaphorase/resazurin coupled assay, resorufin fluorescence, 30 uM NADPH; shares compounds with PfGluPho inh; inhibition, % at 20 µM;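 active means inhibition averaging 50% or more, tested at 20 µM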
Of the large screens only hits and unclear results are named; the others gave an inactive call (follow-up assays come after a bar, where shown). Shown are actives, neighbours in structure and some others; about 3% of the full set was active somewhere.

C=CCn1c2ccccc2c(=O)c2cc(C#CC[C@@H](C)O)ccc21	PfGluPho inh 67.2 | PfG6PD confirm inactive
CCN(CC)C(=O)CC(c1cc(OC)c(OC)c(OC)c1)c1c(OC)cc(OC)c2c(-c3ccccc3)cc(=O)oc12 (centres undefined)	none
COC(=O)c1ccc(CNC(=O)c2ccc(OC)c(S(=O)(=O)NC3CCCC3)c2)cc1	none
Cc1c(C(=O)N(Cc2ccccc2Cl)C2CCS(=O)(=O)C2)oc2ccccc12 (centres undefined)	PfGluPho inh 96 | PfG6PD confirm 57 | Diaphorase 10uM 59 | Diaph ctr 30uM inactive
COc1ccc([C@@H]2[C@@H]3C(=O)N(C(C)(C)C)C(=O)[C@@H]3[C@]3(CC(C)C)C(=O)N(c4cccc(Br)c4)C(=O)N23)cc1	none
NC(=N\N=Cc1ccccc1)/C(N)=N/N=Cc1ccccc1	none (no result: B2AR ag)
O=C(CSc1ncn(-c2ccccc2)n1)N1CCc2ccccc21	PfGluPho inh 60.4 | PfG6PD confirm inactive
Cc1ccsc1C(=O)N1CCCC(CCC(=O)N2CCN(c3ccccn3)CC2)C1 (centres undefined)	none
COc1ccc(/C=C/c2nc3ccccc3n2Cc2ccc(OC)c(OC)c2)cc1	PfGluPho inh 66 | PfG6PD confirm 49 | Diaphorase 10uM inactive | Diaph ctr 30uM inactive
COC(=O)CCC(=O)OC1(C)C(=O)C2=CN(CC3CC3)C(c3ccc(OC)cc3)=CC2=C(Br)C1=O (centres undefined)	PfGluPho inh 76 | PfG6PD confirm inactive
Cc1ccc(S(=O)(=O)Nc2ccc(O)c(Sc3ncn[nH]3)c2)cc1	none
C[C@H](c1ccccc1)n1nnc(COCc2ccccc2)c1C#CCOCc1ccccc1	none
Cc1cccc(OCC(=O)N/N=C/c2cc([N+](=O)[O-])ccc2N2CCOCC2)c1	PfGluPho inh 118.3 | PfG6PD confirm 68.1 | Diaphorase 10uM 57.1 | Diaph ctr 30uM 58.8
CCCn1c(/C=C/c2ccccc2)nc2ccccc21	PfGluPho inh 59 | PfG6PD confirm inactive
C[C@@H](O)Cc1cn(CC(=O)NCCCCCCCCCCC(=O)N2CCNCC2)nn1	none
O=S(=O)(Nc1ccccc1F)c1cccc(NC(=S)NCCN2CCOCC2)c1	PfGluPho inh 96 | PfG6PD confirm 77 | Diaphorase 10uM inactive | Diaph ctr 30uM inactive
CCOC(=O)c1sc(N)c(C(=O)Nc2ccccc2OC)c1C	PfGluPho inh 66.1 | PfG6PD confirm inactive
CC(=O)NCCc1ccc(O)cc1	none
CCOC(=O)c1ccc(NC(=O)NCc2cccnc2)cc1	none
CN1CCN(CC(=O)Nc2cc(S(=O)(=O)N3CCOCC3)ccc2Cl)CC1	none
O=c1ccsn1Cc1ccccc1	ABHD5-PLIN5 inh 82, PfGluPho inh 94 | PfG6PD confirm 75 | Diaphorase 10uM inactive | Diaph ctr 30uM inactive
O=C(COc1ccccc1)Nc1ccc(S(=O)(=O)N2CCCCCC2)cc1	none
O=S(=O)(NC(=S)c1ccccc1)c1ccc(F)cc1	none
CC1(c2nnnn2-c2ccc3c(c2)OCCO3)CCC(=O)N1Cc1cccnc1 (centres undefined)	none (no result: MC4R antagonist, PfGluPho inh, B2AR ag, MC4R barr agon)
Cc1ccc(NC(=O)CCCSc2nc3ccccc3[nH]2)cc1	none
CCN(CC(=O)Nc1c(F)cccc1F)C(=O)CCNC(=O)c1ccco1	none
O=C(CSc1nc2ncc(Cl)cc2[nH]1)NCC(=O)Nc1ccc(F)c(F)c1F	PfGluPho inh 79.0 | PfG6PD confirm inactive
COc1cc(NS(=O)(=O)c2ccc(C)cc2)c2ncccc2c1	none
COc1ccc(N(C(=O)c2ccco2)C(C(=O)NC2CCCC2)c2cccs2)c(OC)c1 (centres undefined)	none
NC(Cc1ccccc1)c1csc(NC(=O)Nc2ccccc2Oc2ccccc2)n1 (centres undefined)	none (no result: PfGluPho inh, B2AR ag)
COc1ccc(CN(Cc2cccn2C)S(=O)(=O)c2ccc(C)cc2)cc1	PfGluPho inh 66.4 | PfG6PD confirm inactive
CCC(CO)[n+]1c(C)cc(/C=C2\Sc3ccccc3N2Cc2ccccc2)cc1C (centres undefined)	PfGluPho inh 74.3 | PfG6PD confirm 53.6 | Diaphorase 10uM inactive | Diaph ctr 30uM inactive
Cc1cc(C)nc(NC2=NCCN2C(=S)Nc2c(C)cccc2C)n1	none
O=C(Nc1ncc([N+](=O)[O-])s1)c1cccc([N+](=O)[O-])c1	PfGluPho inh 103 | PfG6PD confirm 89 | Diaphorase 10uM 77 | Diaph ctr 30uM 69
Fc1ccc(-c2nc3ccc(Br)cn3c2Cc2ccccc2)cc1	PfGluPho inh 66.9 (no result: B2AR ag) | PfG6PD confirm inactive
CC(C)(C)c1ccc(C(=O)Nc2ccc(F)cc2)s1	PfGluPho inh 86 | PfG6PD confirm inactive
COc1ccc(C(=O)Nc2ccc(S(=O)(=O)Nc3nccc(C)n3)cc2)cc1	none
Cc1[nH]c(=S)c(C#N)c(C)c1C(=O)Nc1ccccc1	PfGluPho inh 62 | PfG6PD confirm inactive
Cc1cccc(NS(=O)(=O)c2cc(C(=O)OC(C)C(=O)NCc3ccc4c(c3)OCO4)ccc2C)c1 (centres undefined)	none
COc1ccc2c(c1)C(CC(C)=O)N(c1ccc(-c3cccs3)cc1)C(c1ccsc1)=C2 (centres undefined)	none (no result: MC4R antagonist, PfGluPho inh, B2AR ag, MC4R barr agon)
Cc1cc(C)cc(Cn2cc(CN3CC(N4CCSCC4)CS3(=O)=O)nn2)c1 (centres undefined)	none (no result: MC4R antagonist, PfGluPho inh, B2AR ag, MC4R barr agon)
CCc1ccc(OCC(=O)N/N=C/c2cc([N+](=O)[O-])ccc2N2CCOCC2)cc1	PfGluPho inh 95.9 | PfG6PD confirm 56.3 | Diaphorase 10uM inactive | Diaph ctr 30uM inactive
COc1cc(NC(=O)Nc2nc(C(N)C(C)C)cs2)cc(OC)c1OC (centres undefined)	none (no result: PfGluPho inh, B2AR ag)
COC(=O)CCC(=O)OC1(C)C(=O)C2=CN(C3CC3)C(c3ccc(OC)cc3)=CC2=C(Br)C1=O (centres undefined)	PfGluPho inh 72 | PfG6PD confirm 52 | Diaphorase 10uM inactive | Diaph ctr 30uM inactive
CN(C)c1cccc(C(=O)Nc2cccc(F)c2)c1	PfGluPho inh 68.1 | PfG6PD confirm inactive
O=C(NCc1ccncc1)C1CCN(S(=O)(=O)c2ccc(Cl)c(C(F)(F)F)c2)CC1	none
Cn1c2ccccc2c(=O)c2cc(C#Cc3cccc(N)c3)ccc21	PfGluPho inh 62.4 | PfG6PD confirm inactive
CCC1(CC)Cc2ccccc2C(N)=C1C#N	PfGluPho inh 61 | PfG6PD confirm 49 | Diaphorase 10uM 50 | Diaph ctr 30uM inactive
Cc1cc(C)c(C)c(S(=O)(=O)Nc2ccc3cn[nH]c3c2)c1C	PfGluPho inh 92 | PfG6PD confirm inactive
COc1ccc([N+](=O)[O-])cc1NC(=O)CSCc1cc(C)cc(C)c1	PfGluPho inh 59.3 | PfG6PD confirm inactive
